ChEMBL document CHEMBL2163342, “[18F](R)-5-chloro-1-(1-cyclopropyl-2-methoxyethyl)-3-(4-(2-fluoroethoxy)-2,5-dimethyl phenylamino)pyrazin-2(1H)-one: introduction of N3-phenylpyrazinones as potential CRF-R1 PET imaging agents” (Bioorg Med Chem Lett, 2012)

Key:
Liver microsomes [1] = test: Drug metabolism in human liver microsomes assessed as compound depletion per mg of protein at 3 uM; format: ADME, Microsome
Method in brief: (§1)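 Liver microsomes (1 mg/ml protein) incubated with 3 µM compound and 1.3 mM NADPH at 37 °C in 100 mM sodium phosphate buffer, pH 7.4. Final solvent 0.015% DMSO, 0.985% acetonitrile. Stopped at 0 and 10 min, compound measured by LC/MS/MS. Reported as depletion rate, pmol/min/mg protein.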

[2] = Octanol-phosphate buffer partition coefficient, log D of the compound at pH 7.4 by shake flask method; format: physicochemical
Method in brief: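 Shake-flask method. Octanol and 25 mM phosphate buffer (pH ~7.4) mixed and allowed to saturate overnight. Compound (1.0 mg in 1 mL octanol) added to 50 mL octanol-saturated buffer, shaken intensely 30–40 min, then layers left to separate. Each layer analysed twice by HPLC.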

[3] = biological target: T1, Corticotropin-releasing factor receptor 1 (Rattus norvegicus, UniProt P35353); test: Displacement of [125I]-o-CRF from CRFR1 in rat frontal cortex after 2 hrs by gamma counter; format: tissue-based
T1 sequence (P35353 whole entry): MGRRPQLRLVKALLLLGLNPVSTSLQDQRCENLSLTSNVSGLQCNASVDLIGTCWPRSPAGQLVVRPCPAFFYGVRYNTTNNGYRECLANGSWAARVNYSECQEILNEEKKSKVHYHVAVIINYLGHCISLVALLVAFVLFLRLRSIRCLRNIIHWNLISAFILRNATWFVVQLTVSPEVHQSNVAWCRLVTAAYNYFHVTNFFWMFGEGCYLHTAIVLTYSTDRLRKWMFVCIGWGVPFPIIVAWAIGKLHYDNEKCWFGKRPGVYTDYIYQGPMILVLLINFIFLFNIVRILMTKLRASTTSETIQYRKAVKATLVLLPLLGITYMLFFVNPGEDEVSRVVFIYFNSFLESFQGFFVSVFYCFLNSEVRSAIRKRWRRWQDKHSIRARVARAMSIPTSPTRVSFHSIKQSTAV
Method in brief: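 Rat frontal cortex homogenate (25 µg/well), prepared in 50 mM HEPES pH 7.0, 10 mM MgCl2, 2 mM EGTA, protease inhibitors, 0.005% Triton X-100, bacitracin, 0.1% ovalbumin. Incubated with 150 pM [125I]-o-CRF and compounds for 2 h at 21 °C. Separated by rapid filtration on PEI-pretreated glass fiber filters, washed with ice-cold PBS/0.01% Triton X-100. Specific binding inhibition gives Ki.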

Liver microsomes [4] = test: Drug metabolism in rat liver microsomes assessed as compound depletion per mg of protein at 3 uM; format: ADME, Microsome; method in brief: as §1
[5] = biological target: T2, Corticotropin-releasing factor receptor 1 (Homo sapiens, UniProt P34998); test: Binding affinity to CRFR1 by autoradiography
T2 sequence (P34998 whole entry): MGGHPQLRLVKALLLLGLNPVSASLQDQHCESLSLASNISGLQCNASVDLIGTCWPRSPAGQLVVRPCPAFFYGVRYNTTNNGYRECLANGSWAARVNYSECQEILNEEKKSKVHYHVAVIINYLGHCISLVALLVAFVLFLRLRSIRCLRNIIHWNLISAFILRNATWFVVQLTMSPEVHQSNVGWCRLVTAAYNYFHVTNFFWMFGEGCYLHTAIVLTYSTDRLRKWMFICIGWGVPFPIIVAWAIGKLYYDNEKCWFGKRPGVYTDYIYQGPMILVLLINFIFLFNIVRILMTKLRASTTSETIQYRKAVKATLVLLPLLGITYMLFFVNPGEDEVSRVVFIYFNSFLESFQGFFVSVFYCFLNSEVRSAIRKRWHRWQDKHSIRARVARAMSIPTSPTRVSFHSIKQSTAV
Method in brief: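 In vitro autoradiography on fresh 20 µm sagittal brain sections from adult male Sprague–Dawley rats. Sections preincubated 10 min in 50 mM HEPES, 10 mM MgCl2, EGTA, pH 7.4, then incubated with 1.3 nM [18F] radioligand at 22–24 °C for 40 min. Washed 2 min in ice-cold PBS, pH 7.4.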

[6] = Metabolic stability in baboon plasma assessed as compound remaining after 9 and 13 mins; format: ADME, cell-free; details: papio anubis, read-out: Stability
[7] = Unbound fraction in rat plasma after 3 hrs by equilibrium dialysis method; format: ADME, cell-free
Method in brief: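 Equilibrium dialysis of rat plasma spiked with compound against isotonic phosphate buffer, 3 h at 37 °C. Buffer and plasma concentrations measured by LC/MS/MS. Unbound fraction taken as the buffer/plasma concentration ratio.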

Heart = test: Drug uptake in rat heart measured at 15 and 60 mins; format: ADME, tissue-based; details: in vivo, 1 h
Method in brief: (§2)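 Whole-body biodistribution of the [18F]-labelled radioligand in rats, formulated in 10% EtOH/saline. Tissues sampled at 15 and 60 min post-dose. Activity expressed as average % injected dose per gram.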

Spleen = test: Drug uptake in rat spleen measured at 15 and 60 mins; format: ADME, tissue-based; details: in vivo, 1 h; method in brief: as §2
Muscle tissue = test: Drug uptake in rat muscle measured at 15 and 60 mins; format: ADME, tissue-based; details: in vivo, 1 h; method in brief: as §2
Brain [8] = test: Drug uptake in rat brain measured at 15 and 60 mins; format: ADME, tissue-based; details: in vivo, 1 h; method in brief: as §2
Blood = test: Drug uptake in rat blood measured at 15 and 60 mins; format: ADME, tissue-based; details: 1 h; method in brief: as §2
Lung = test: Drug uptake in rat lung measured at 15 and 60 mins; format: ADME, tissue-based; details: in vivo, 1 h; method in brief: as §2
Kidney = test: Drug uptake in rat kidney measured at 15 and 60 mins; format: ADME, tissue-based; details: in vivo, 1 h; method in brief: as §2
Brain [9] = test: Drug uptake in rat brain up to 10 mins by microPET analysis; format: ADME, tissue-based; details: in vivo
Method in brief: (§3)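 In vivo microPET imaging of rat head and neck after dosing with the [18F] radioligand. Brain uptake followed from the first 10 min through 30 min on sagittal images. Skull bone uptake checked for defluorination.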

Brain [10] = test: Drug uptake in rat brain after 10 to 30 mins by microPET analysis; format: ADME, tissue-based; details: in vivo; method in brief: as §3
Liver = test: Drug uptake in rat liver measured at 15 and 60 mins; format: ADME, tissue-based; details: in vivo, 1 h; method in brief: as §2
Intestine = test: Drug uptake in rat small intestine measured at 15 and 60 mins; format: ADME, tissue-based; details: in vivo, 1 h; method in brief: as §2
[11] = Drug uptake in rat tibia measured at 15 and 60 mins; format: ADME, tissue-based; details: in vivo, 1 h; method in brief: as §2
[12] = biological target: T3, Corticotropin-releasing factor receptor 1 (Rattus norvegicus) (UniProt P35353); test: Binding affinity to CRFR1 in Sprague-Dawley rat cerebellum at 1.3 nM after 40 mins by autoradiography; details: tested as the 18F-labelled form
T3 sequence (whole entry): T1 sequence (P35353 whole entry)
Method in brief: (§4)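 Fresh 20 µm-thick sagittal brain sections from adult male Sprague–Dawley rats. Sections were preincubated 10 min in 50 mM HEPES, 10 mM MgCl₂, […], pH 7.4, then incubated 40 min at 22–24 °C with 1.3 nM [¹⁸F]-radioligand (1.3 mCi/mL) in the same buffer. Slides were washed 2 min in ice-cold PBS (pH 7.4) and imaged by in vitro autoradiography.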

[13] = biological target: T3, Corticotropin-releasing factor receptor 1 (Rattus norvegicus); test: Binding affinity to CRFR1 in Sprague-Dawley rat neocortex at 1.3 nM after 40 mins by autoradiography; details: tested as the 18F-labelled form; method in brief: as §4

Structure (SMILES) | Drug metabolism (Liver microsomes [1]) [pmol/min] | logD [2] | IC50 [3] [nM] | Drug metabolism (Liver microsomes [4]) [pmol/min] | other results
COCC(COC)n1cc(Cl)nc(Nc2c(Cl)cc(OC)cc2Cl)c1=O | 0.03 | 3.4 | 5 | 0.17 | –
COCC(COC)n1cc(Br)nc(Nc2cc(C)c(OC)cc2C)c1=O | 0.07 | 3.8 | 0.68 | 0.14 | –
COC[C@@H](C)n1cc(Cl)nc(Nc2cc(C)c(OC)cc2C)c1=O | 0.06 | 3.4 | 0.88 | 0.19 | –
CCCN(CCC)c1cc(C)nc2c(-c3ccc(N(C)[11CH3])nc3)c(C)nn12 | – | – | – | – | Ki [5]: 1.7 nM; remaining at 13 min [6]: 50%
COCC(COC)n1cc(Br)nc(Nc2c(C)cc(OCF)cc2C)c1=O | 0.22 | 2.9 | 4.3 | 0.26 | fraction unbound at 3 h [7]: 0.03
COCC(COC)n1cc(Cl)nc(Nc2c(Cl)cc(OCCF)cc2Cl)c1=O | 0.07 | 3.1 | 210 | 0.12 | –
CCC(COC)n1nnc2c(Nc3ccc(O[11CH3])cc3C)nc(C)cc21 (centres undefined) | – | – | – | – | Ki [5]: 1.7 nM
COC[C@@H](C1CC1)n1cc(Cl)nc(Nc2cc(C)c(OCF)cc2C)c1=O | – | 3.1 | 4.1 | – | –
COCCN(CCO[11CH3])Cc1cc(C)nc2c(-c3ccc(Cl)cc3Cl)c(C)nn12 [[11C]DMP-696] | – | – | – | – | Ki [5]: 1.7 nM; remaining at 13 min [6]: 50%
COCCN(CCOC)c1nc(C)nc2c(-c3ccc([76Br])cc3Cl)c(C)nn12 | – | – | – | – | Ki [5]: 2 nM
COC[C@@H](C1CC1)n1cc(Cl)nc(Nc2cc(C)c(OC)cc2C)c1=O | 0.17 | – | – | 0.23 | –
COCC(COC)n1cc(Cl)nc(Nc2c(Cl)cc(OCF)cc2Cl)c1=O | – | 3.1 | 5.4 | – | –
COC[C@@H](C1CC1)n1cc(Cl)nc(Nc2cc(C)c(OCC[18F])cc2C)c1=O | – | – | – | – | Drug uptake (Heart): Active; Drug uptake (Spleen): Active; Drug uptake (Muscle tissue): Active; Drug uptake (Brain [8]): Active; Drug uptake (Blood): Active; Drug uptake (Lung): Active; Drug uptake (Kidney): Active; Drug uptake (Brain [9]): Active; Drug uptake (Brain [10]): Not Active; Drug uptake (Liver): Active; Drug uptake (Intestine): Active; Drug uptake [11]: Active
COCC(COC)n1cc(Br)nc(Nc2c(C)cc(OC)cc2C)c1=O | – | 2.8 | 7.8 | – | fraction unbound at 3 h [7]: 0.03
COC[C@@H](C1CC1)n1cc(Cl)nc(Nc2cc(C)c(OCCF)cc2C)c1=O | 0.07 | 3.7 | 2.4 | 0.12 | Activity [12]: 19%; Activity [13]: 18%
